Consider 96 molecules from ChEMBL document CHEMBL4513216, “Probing the Open Global Health Chemical Diversity Library for Multistage-Active Starting Points for Next-Generation Antimalarials” (ACS Infect Dis, 2020).

This data set can be described thus: Toxicity liver stage against HepG2, at 10uM. On the set-up: test concentration 10 uM, cell line HepG2-A16-CD81EGFP. As to conditions: human, HepG2-A16-CD81EGFP cells; read-out: INHIBITION
The format is cell-based. In outline: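 Uninfected HepG2-A16-CD81EGFP cells, 3 × 10^3 per well, 1536-well, plated on prespotted compound at 10 μM final, parasite-free screening media added to match infected plates; puromycin 10 μM positive, DMSO 0.5% negative; run in parallel with 48 h PbLuc assay at 37 °C, 5% CO2; viability by CellTiter-Glo luminescence, normalized to controls.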
With `CCSc1nnc(N(CCC#N)CCC#N)s1`, the cytotoxicity at 10 µM worked out at 4.91%.

On to `O=C(c1sccc1-n1cnnn1)N1CCC(Cc2ccccc2)CC1`, for which the cytotoxicity at 10 µM amounted to 9.49%.

As for `CCOc1ccccc1-c1noc(CN(C)Cc2cnn(C)c2)n1`, the cytotoxicity at 10 µM was -6.98%.

Consider `CC(C)(C)CN[C@@H]1CO[C@H](CNC(=O)c2ccncc2)[C@H]1O`, for which the cytotoxicity at 10 µM was -2.5%.

Consider `CN1CCN2C(=O)N(c3ccccc3)C[C@H]2C1`, for which the cytotoxicity at 10 µM stood at 3.7%.

Consider `CCCc1cc(=O)[nH]c2nnc(SCC(C)=O)n12`, for which the cytotoxicity at 10 µM came to 7.29%.

For `Cc1ccccc1CSc1nc(=O)n(CCO)c2c1CCC2`, the cytotoxicity at 10 µM amounted to 20.6%.

In the case of `COCCNC(=O)c1nc2c(s1)CCCN2c1ccc(C)nn1`, the cytotoxicity at 10 µM was 8.33%.

Turning to `COCC1COCCC12CCN(C(=O)COc1ccccc1C)CC2` (stereo unspecified), the cytotoxicity at 10 µM was 2.08%.

For `Cc1nc(N2CCCC2)nc2c1CCN(C(=O)NC(C)C)CC2`, the cytotoxicity at 10 µM amounted to 2.93%.

With `CO[C@@H]1CC[C@H]2[C@H]1OCCN2C(=O)c1ccco1`, the cytotoxicity at 10 µM is -148%.

Regarding `CCCOc1ccc(C(=O)Oc2cc(=O)n3cccc(C)c3n2)cc1`, the cytotoxicity at 10 µM is 5.17%.

Take `COc1cccc(CNC(=O)c2cccnc2N)c1`: the cytotoxicity at 10 µM turned out to be 20.1%.

Consider `COc1ccc(C2CC(=O)Oc3cc(C)[nH]c(=O)c32)cc1` (stereo unspecified), for which the cytotoxicity at 10 µM is -3.16%.

In the case of `O=C(Cn1cc(-c2ccccc2)ncc1=O)Nc1ccncc1`, the cytotoxicity at 10 µM amounted to 11%.

For the molecule `O=S(=O)(NC1=NCN(CCc2cccs2)CN1)c1ccc(F)cc1`, the cytotoxicity at 10 µM was -1.01%.

For the molecule `Cc1cccc(CN2C[C@@H]3CN(C(=O)NC(C)C)C[C@@H]3C2=O)c1`, the cytotoxicity at 10 µM is -12.9%.

Take `O=C1COC2(CCN(Cc3ccccn3)CC2)CN1CC1CC1`: the cytotoxicity at 10 µM worked out at 13.9%.

As to `Cc1c2ncn(CC(=O)N(C)C)c(=O)c2nn1C`, the cytotoxicity at 10 µM was -2.56%.

With `Cc1cccc2c1cnn2CCCNC(=O)C(C)C`, the cytotoxicity at 10 µM was -2.12%.

As to `O=C(c1cccnc1)N1CCOC(Cc2ccccc2Cl)C1` (stereo unspecified), the cytotoxicity at 10 µM turned out to be 2.12%.

Take `CCN(CC)c1nc(O)cc(C(C)n2ncc3ccccc3c2=O)n1` (stereo unspecified): the cytotoxicity at 10 µM was determined as 2.47%.

`CCOCC(=O)N1CCC(c2cc3ncccc3c(O)n2)CC1`: the cytotoxicity at 10 µM is -30.1%.

With `CC1(C2CCN(CC(N)=O)CC2)CN(Cc2ccccc2)C(=O)CO1` (stereo unspecified), the cytotoxicity at 10 µM is -19.9%.

Consider `Cc1ccccc1CC(=O)N1CC[C@@](O)(CNS(C)(=O)=O)[C@H](O)C1`, for which the cytotoxicity at 10 µM is -25.6%.

`COCC(=O)N1CCCC1c1nc(O)cc(C(C)C)n1` (stereo unspecified): the cytotoxicity at 10 µM was -15.5%.

As for `Cc1cc(-c2cnc(N3CCNC(=O)C3)nc2-c2sccc2C)on1`, the cytotoxicity at 10 µM was -12%.

For `CC(=O)Nc1nc(C2CCN(C(=O)Cc3ccccc3)CC2)cs1`, the cytotoxicity at 10 µM was -11.8%.

Regarding `Cc1cc(CN2CCOC(C)(C(=O)N3CCOCC3)C2)no1` (stereo unspecified), the cytotoxicity at 10 µM is -24.2%.

In the case of `COCCC(=O)N1CCC(c2cc(O)n(C)n2)C1` (stereo unspecified), the cytotoxicity at 10 µM is -23.1%.

For the molecule `O=C1NCCN1C1CCN(CC(O)c2ccccc2F)CC1` (stereo unspecified), the cytotoxicity at 10 µM was -0.535%.

Regarding `CN(C)Cc1ccnc(NS(=O)(=O)CCc2ccccc2)c1`, the cytotoxicity at 10 µM was -3.09%.

Regarding `Cc1ccc(CNCCC(O)(c2nccn2C)C(F)(F)F)o1` (stereo unspecified), the cytotoxicity at 10 µM is 1.18%.

Take `COc1ccccc1CC1CCCN(C(=O)c2nccnc2N)C1` (stereo unspecified): the cytotoxicity at 10 µM came to 5.79%.

On to `CC(C)N(C)CCCNC(=O)c1cnn(C(C)C)c1C(F)(F)F`, for which the cytotoxicity at 10 µM was determined as 5.31%.

With `CS(=O)(=O)NCCCNC(=O)c1cnc(-c2ccsc2)s1`, the cytotoxicity at 10 µM is -13.7%.

For the molecule `Cc1noc(C)c1C(C)NC(=O)N1CCC(NC(=O)c2ccsc2)CC1` (stereo unspecified), the cytotoxicity at 10 µM was determined as 7.07%.

For the molecule `CCN1CC(COC(=O)c2ccc(Br)cc2F)CC1=O` (stereo unspecified), the cytotoxicity at 10 µM was -2.45%.

For the molecule `CN1CCOC(CNC(=O)C2(c3cccc(Cl)c3)CC2)C1` (stereo unspecified), the cytotoxicity at 10 µM is -3.03%.

As for `O=C(NCCNc1cnccn1)N1CC=C(c2ccccc2)CC1`, the cytotoxicity at 10 µM turned out to be 6.39%.

`Cc1cccc(NC(=O)[C@@H]2CCCN2Cc2ccccc2C#N)n1`: the cytotoxicity at 10 µM was -4.11%.

Take `O=C(NCCNS(=O)(=O)c1ccc(C(F)(F)F)cc1)c1ccoc1`: the cytotoxicity at 10 µM was -1.36%.

For `NC(=O)COc1ccc(CNCc2ccc(Cl)c(F)c2)cc1`, the cytotoxicity at 10 µM was -3.64%.

In the case of `Cc1cc(C)n(Cc2cccc(C(=O)NCCSCC(C)(C)O)c2)n1`, the cytotoxicity at 10 µM is -6.93%.

As for `CC1CN(C)c2ccccc2CN1C(=O)c1cnsn1` (stereo unspecified), the cytotoxicity at 10 µM is 0.736%.

For the molecule `COCCN(C(=O)c1ccn(-c2ccc(OC)cc2)n1)C(C)C(N)=O` (stereo unspecified), the cytotoxicity at 10 µM worked out at 0.337%.

With `Cc1cc(C)c(CNC(=O)NCC2Cc3ccccc32)c(=O)[nH]1` (stereo unspecified), the cytotoxicity at 10 µM is -3.78%.

With `CCOCC(=O)NS(=O)(=O)c1ccc(F)cc1C(F)(F)F`, the cytotoxicity at 10 µM was determined as 3.25%.

Regarding `CC(CNC(=O)c1ccon1)Oc1cccc(Br)c1` (stereo unspecified), the cytotoxicity at 10 µM is -1.52%.

Consider `CC(Cn1cccn1)NC(=O)N1CCC(NS(C)(=O)=O)CC1` (stereo unspecified), for which the cytotoxicity at 10 µM was -0.508%.

As to `O=C1CC(N(C(=O)COc2ccc(F)cc2F)C2CC2)C(=O)N1` (stereo unspecified), the cytotoxicity at 10 µM was -3.59%.

As for `Cc1csc(CNc2cnn(C(C)C)c2)n1`, the cytotoxicity at 10 µM was 9.45%.

On to `Cc1cc(C)cc(C(=O)N2CCCN(CC(N)=O)CC2)c1`, for which the cytotoxicity at 10 µM was -5.65%.

For the molecule `Cc1cnn(CC(C)NCCc2cccs2)c1` (stereo unspecified), the cytotoxicity at 10 µM was -1.52%.

`CN(C(=O)Cn1nc(-c2ccc(F)cc2)oc1=O)C1CCS(=O)(=O)C1` (stereo unspecified): the cytotoxicity at 10 µM is 10.7%.

For the molecule `CC(C)OCCOCc1cccc(NC(=O)NCc2ccccn2)c1`, the cytotoxicity at 10 µM is -2.35%.

For the molecule `COc1ccc(-c2nc(CN3CC(n4nc(C)cc4C)C3)no2)cc1`, the cytotoxicity at 10 µM is -3.88%.

Consider `CCN(CC)c1ccc(NS(=O)(=O)c2cnn(C)c2)cn1`, for which the cytotoxicity at 10 µM was -7.12%.

Take `COc1ccccc1CN(Cc1cccnc1)Cc1nccs1`: the cytotoxicity at 10 µM is -1.53%.

With `Cc1noc(C)c1CCCNc1cnccn1`, the cytotoxicity at 10 µM came to 10.2%.

With `CCn1ncnc1C(C)NC(=O)CC1CCN(C(C)C)CC1` (stereo unspecified), the cytotoxicity at 10 µM was -133%.

As for `O=C1CC(NCc2ccc(OC(F)F)cc2)CN1Cc1cccc(F)c1` (stereo unspecified), the cytotoxicity at 10 µM was -5.29%.

Turning to `CCCn1ccnc1CN1CCCC(CC)(CO)C1` (stereo unspecified), the cytotoxicity at 10 µM was determined as 3.44%.

In the case of `COCCN(C)C[C@@H]1CN(C(=O)c2ccc(OC)c(F)c2)C[C@@H]1CO`, the cytotoxicity at 10 µM was 2.87%.

In the case of `CCCn1ccnc1CN1CCCC(O)(CN(C)C)CC1` (stereo unspecified), the cytotoxicity at 10 µM was 1.33%.

Turning to `OCCc1ncnn1Cc1cccc(Cl)c1`, the cytotoxicity at 10 µM came to 18.2%.

Turning to `COc1cccc(F)c1C(=O)N1C[C@@H](CN(C)CCO)[C@@H](CO)C1`, the cytotoxicity at 10 µM was -5.88%.

`O=S1(=O)C[C@@H]2[C@H](C1)N(Cc1ncc[nH]1)CCN2CC1CC1`: the cytotoxicity at 10 µM is -7.18%.

As for `CCn1nc(C)c(CNC(=O)c2cn(CC3CCCO3)nn2)c1C` (stereo unspecified), the cytotoxicity at 10 µM was -2.34%.

With `Cc1noc(C)c1C(=O)N(C)Cc1nc(-c2ccccn2)no1`, the cytotoxicity at 10 µM was -6.23%.

As to `CCCS(=O)(=O)N1CCN(c2cc(-n3nc(C)cc3C)nc(C)n2)CC1`, the cytotoxicity at 10 µM was -13.7%.

As to `CN(Cc1cccc(OC(F)F)c1)Cc1nc2c(cnn2C)c(=O)[nH]1`, the cytotoxicity at 10 µM was -0.438%.

With `Cc1noc(Cl)c1CCC(=O)N1CCN(c2cnccn2)CC1`, the cytotoxicity at 10 µM is -3.5%.

Regarding `CC1CCCCN1CCNC(=O)c1scnc1Cl` (stereo unspecified), the cytotoxicity at 10 µM was -6.27%.

Regarding `CC(=O)Nc1nc(C(=O)N2CCCC(n3ccnc3C)C2)cs1` (stereo unspecified), the cytotoxicity at 10 µM was -9.78%.

As for `Cc1ncc(C(=O)NCCNC(=O)c2ccccc2)s1`, the cytotoxicity at 10 µM is -3.67%.

For `O=C(c1cc2c(s1)CCCC2)N1CCCC1Cn1cccn1` (stereo unspecified), the cytotoxicity at 10 µM is -11.9%.

As to `Cc1cc(C(=O)O)cc(S(=O)(=O)Nc2ccc3c(c2)OCCO3)c1C`, the cytotoxicity at 10 µM was -3.95%.

In the case of `Cc1ccc(N2CCCC(NCc3cnc(C)s3)C2)nn1` (stereo unspecified), the cytotoxicity at 10 µM was -0.755%.

As for `COc1c(CNC2CCN(C(=O)C3CC3)CC2)c(C(C)C)nn1C`, the cytotoxicity at 10 µM was -4.72%.

Turning to `Fc1ccc(-c2nnc(CN3CCn4c(nnc4C4CC4)C3)o2)cc1`, the cytotoxicity at 10 µM turned out to be 0.577%.

For the molecule `COc1ccccc1OCC(=O)NS(=O)(=O)c1ccc(Br)s1`, the cytotoxicity at 10 µM is -8.72%.

Turning to `Cn1ccnc1N1CCN(C(=O)Cc2ccc(F)cc2)CC1`, the cytotoxicity at 10 µM was 4.73%.

Turning to `CN(C)C(=O)[C@]12CCCN(CC3CC3)C[C@H]1CN(c1ccccn1)C2`, the cytotoxicity at 10 µM worked out at 3.68%.

As for `CN(C)C(=O)COC[C@@H]1CC[C@H]2[C@H](CCN2c2ncccn2)O1`, the cytotoxicity at 10 µM stood at 15.6%.

As to `Cn1cc(CN2C[C@@H]3COC[C@H](C(=O)Nc4cccnc4)[C@@H]3C2)cn1`, the cytotoxicity at 10 µM worked out at 9.34%.

Consider `Cc1cnc2n1CCN(C)C21CCN(C(=O)CC(C)C)CC1`, for which the cytotoxicity at 10 µM is -5.85%.

Turning to `CCN(C)C1COC2(CCN(C(=O)c3cccc(Cl)c3)CC2)C1` (stereo unspecified), the cytotoxicity at 10 µM is -5.66%.

Turning to `Cn1cccc1C(=O)N[C@@H]1CN(CC2CC2)[C@@H]2COC[C@@H]21`, the cytotoxicity at 10 µM stood at 1.66%.

Regarding `CO[C@H]1CCN(C(=O)c2ccsc2)[C@@H]2CN(CC3CC3)C[C@H]12`, the cytotoxicity at 10 µM turned out to be 1.64%.

For the molecule `CN(C)CCN1CCC2(CCN(C(=O)c3cccc(F)c3)CC2)C1=O`, the cytotoxicity at 10 µM was -6.19%.

As to `CS(=O)(=O)N1C[C@@H]2C[C@H](C(=O)N3CCOCC3)[C@H](C1)O2`, the cytotoxicity at 10 µM is -2.92%.

As to `CSc1ncccc1C(=O)N1C[C@@H]2CC[C@H]1CN(c1cnccn1)C2`, the cytotoxicity at 10 µM is -2.72%.

With `Cc1nonc1CC(=O)N1C[C@H]2CC[C@@H](C1)N(Cc1ccccc1)C2=O`, the cytotoxicity at 10 µM is -11.6%.

With `Cc1nc(=O)c(CC(=O)N2C[C@@H]3CC[C@H]2CN(C(=O)N(C)C)C3)c(C)[nH]1`, the cytotoxicity at 10 µM turned out to be 7.6%.

Turning to `Cc1ccc(-n2cc3[nH]c(=O)n(C(C)C)n3c2=O)cc1`, the cytotoxicity at 10 µM is -8.9%.
